In brackets after ≈: the same amount, converted by molar mass. Non-standard residues stand in square brackets, D forms with d. Residues, ends and D or L forms follow the SMILES beside them. *: point of attachment. FITC = O=C1OC2(c3ccc(O)cc3Oc3cc(O)ccc32)c2ccc(NC(=S)*)cc21; Pra = C#CC[C@H](N)C(=O)O; βAla = NCCC(=O)O
Experiment: Dynamic light scattering
Format: physicochemical
Details: PBS with 1% DMSO
Method in brief: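 Salicylaldehyde-tagged peptide and its alkyne precursor were dissolved in DMSO at several concentrations, then diluted 1:100 into PBS. Final samples were 5 µM, 125 nM and 10 nM in PBS (+1% DMSO). Aggregation was assessed by dynamic light scattering.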

## C#CC[C@H](NC(=O)[C@H](Cc1ccccc1)NC(=O)CCNC(=S)Nc1ccc2c(c1)C(=O)OC21c2ccc(O)cc2Oc2cc(O)ccc21)C(=O)N[C@@H](C)C(=O)N[C@@H](CC(C)C)C(=O)N[C@@H](CC(=O)O)C(=O)N[C@@H](Cc1c[nH]c2ccccc12)C(=O)N[C@@H](CO)C(=O)N[C@@H](Cc1c[nH]c2ccccc12)C(=O)N[C@@H](CC(C)C)C(=O)N[C@@H](CCC(N)=O)C(=O)N[C@H](C(=O)N[C@@H](CCC(=O)O)C(N)=O)[C@@H](C)O [Compound 6] ({FITC-βAla}-F[Pra]ALDWSWLQTE-NH2)
  solubility kinetic: 0.125 µM (≈ 0.244 µg/mL)

— paper PMC12694607 (RSC Chemical Biology, 2025)
